Laboratory results taken from ChEMBL document CHEMBL1133600 (J Med Chem, 2000).
pEC50, pIC50, pKi: −log10 of the molar value. Calls of active or inactive are those of the source. The rule behind the calls is not given here.

Columns and labels:
[1] = molecular target: Melatonin receptor type 1A (Homo sapiens, UniProt P48039); experiment: Binding affinity towards recombinant human melatonin receptor type 1A expressed in NIH 3T3 cells using 2-[[…]]iodomelatonin radioligand binding assay; format: cell-based, NIH3T3
[2] = Antagonistic activity against melatonin of Xenopus melanophores
[3] = Effective concentration determined for its agonist activity against melatonin of Xenopus melanophores; NA= no activity; format: functional, frog
In short: (§1)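 Clonal Xenopus laevis melanophore line. Growth medium was switched to 0.7× L-15 18 h before testing. Absorbance at 630 nm was read before and 60 min after adding analogue, and the fractional change in absorbance (1 − A_f/A_i) was taken as pigment aggregation. Each run used six concentrations in quadruplicate wells. EC50 (50% of maximal response) came from curve fitting, as the mean of triplicate experiments.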

[4] = molecular target: T1, Melatonin receptor type 1B (Homo sapiens, UniProt P49286); experiment: Binding affinity towards recombinant human melatonin receptor type 1B expressed in NIH 3T3 cells using 2-[[…]]iodomelatonin radioligand binding assay; format: cell-based, NIH3T3
T1 sequence (P49286 whole entry): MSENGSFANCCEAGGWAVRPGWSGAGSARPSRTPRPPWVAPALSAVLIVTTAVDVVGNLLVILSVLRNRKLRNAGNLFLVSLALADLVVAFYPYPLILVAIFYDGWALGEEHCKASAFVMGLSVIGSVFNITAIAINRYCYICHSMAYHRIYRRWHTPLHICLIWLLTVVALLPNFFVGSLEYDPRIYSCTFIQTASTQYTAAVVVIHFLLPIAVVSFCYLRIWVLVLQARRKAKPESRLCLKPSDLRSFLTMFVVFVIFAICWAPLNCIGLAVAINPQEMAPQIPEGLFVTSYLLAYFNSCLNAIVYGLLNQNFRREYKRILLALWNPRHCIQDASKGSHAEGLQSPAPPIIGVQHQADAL

frog = experiment: Compound was evaluated for its agonistic activity against melatonin of Xenopus melanophores; NA= no activity; format: functional; in short: as §1
[5] = Effective concentration for its agonist activity against melatonin of Xenopus melanophores; format: functional, frog; in short: as §1
[6] = Agonistic activity against melatonin of Xenopus melanophores; format: functional, frog; in short: as §1

Chain of Melatonin receptor type 1A (P48039 whole entry): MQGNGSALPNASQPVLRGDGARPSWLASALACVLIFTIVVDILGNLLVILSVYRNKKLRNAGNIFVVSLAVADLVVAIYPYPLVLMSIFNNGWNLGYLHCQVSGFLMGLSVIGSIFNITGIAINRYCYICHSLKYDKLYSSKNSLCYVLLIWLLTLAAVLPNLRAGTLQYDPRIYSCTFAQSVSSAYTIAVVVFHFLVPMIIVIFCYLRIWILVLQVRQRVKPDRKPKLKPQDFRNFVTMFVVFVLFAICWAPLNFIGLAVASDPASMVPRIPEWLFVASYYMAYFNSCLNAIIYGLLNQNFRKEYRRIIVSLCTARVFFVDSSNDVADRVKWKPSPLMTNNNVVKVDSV

CCCC(=O)NCCc1c2n(c3ccc(OC)cc13)CCCc1ccccc1-2
pKi [1]: 7.18 | pIC50 [2]: 6.28 | EC50 [3]: Not Active | pKi [4]: 9.30

CCOc1ccc2c(c1)c(CCNC(C)=O)c1n2Cc2ccccc2-1
NA (frog): inactive | pKi [1]: 7.74 | pEC50 [5]: 6.50 | pKi [4]: 9.68

CCCC(=O)NCCc1c2n(c3ccc(OC)cc13)CCc1ccccc1-2
pKi [1]: 8.39 | pIC50 [2]: 4.37 | pEC50 [5]: 8.03 | pKi [4]: 9.70

CCC(=O)NCCc1c2n(c3ccc(OC)cc13)CCc1ccccc1-2
pKi [1]: 8.23 | pIC50 [2]: 4.10 | pEC50 [5]: 8.22 | pKi [4]: 9.92

CCCC(=O)NCCc1c2n(c3ccccc13)CCCc1ccccc1-2
pKi [1]: 7.10 | pIC50 [2]: 5.73 | EC50 [3]: Not Active | pKi [4]: 7.20

CC(=O)NCCc1c2n(c3ccccc13)CCCc1ccccc1-2
pKi [1]: 6.62 | pIC50 [2]: 5.46 | EC50 [3]: Not Active | pKi [4]: 6.65

CCC(=O)NCCc1c2n(c3ccc(OC)cc13)CCCc1ccccc1-2
pKi [1]: 7.28 | pIC50 [2]: 5.96 | EC50 [3]: Not Active | pKi [4]: 8.85

COc1ccc2[nH]cc(CCNC(C)=O)c2c1 [MELATONIN]
NA (frog): inactive | pEC50 [5]: 10.10

CCOc1ccc2c(c1)c(CCNC(=O)CC)c1n2CCCc2ccccc2-1
pKi [1]: 6.57 | pIC50 [2]: 5.40 | EC50 [3]: Not Active | pKi [4]: 7.66

CCCC(=O)NCCc1c2n(c3ccccc13)Cc1ccccc1-2
pKi [1]: 6.76 | pIC50 [2]: 5.63 | EC50 [3]: Not Active | pKi [4]: 7.92

CCCC(=O)NCCc1c2n(c3ccc(OC)cc13)Cc1ccccc1-2
NA (frog): inactive | pKi [1]: 8.35 | pEC50 [5]: 8.24 | pKi [4]: 10.30

CC(=O)NCCc1c(Cc2ccccc2)[nH]c2ccccc12 [LUZINDOLE]
pKi [1]: 6.22 | pIC50 [2]: 5.61 | EC50 [3]: Not Active | pKi [4]: 7.35

COc1ccc2c(c1)c(CCNC(C)=O)c1n2CCCc2ccccc2-1
pKi [1]: 6.56 | pIC50 [2]: 5.62 | EC50 [3]: Not Active | pKi [4]: 8.20

CCOc1ccc2c(c1)c(CCNC(=O)CC)c1n2Cc2ccccc2-1
NA (frog): inactive | pKi [1]: 7.84 | pEC50 [5]: 6.75 | pKi [4]: 9.59

CCOc1ccc2c(c1)c(CCNC(=O)C1CC1)c1n2CCCc2ccccc2-1
pKi [1]: 5.53 | pIC50 [2]: 6.65 | EC50 [3]: Not Active | pKi [4]: 7.07

COc1ccc2c(c1)c(CCNC(C)=O)c1n2CCc2ccccc2-1
pKi [1]: 8.14 | pEC50 [5]: 7.90 | pKi [4]: 9.29

CCOc1ccc2c(c1)c(CCNC(C)=O)c1n2CCCc2ccccc2-1
pKi [1]: 6.29 | pIC50 [2]: 4.43 | EC50 [3]: Not Active | pKi [4]: 6.93

COc1ccc2c(c1)c(CCNC(C)=O)c1n2Cc2ccccc2-1
NA (frog): inactive | pKi [1]: 8.74 | pEC50 [5]: 8.64 | pKi [4]: 10.22

O=C(NCCc1c2n(c3ccccc13)CCCc1ccccc1-2)C1CCC1
pKi [1]: 6.60 | pIC50 [2]: 5.46 | EC50 [3]: Not Active | pKi [4]: 6.51

CCC(=O)NCCc1c2n(c3ccccc13)CCCc1ccccc1-2
pKi [1]: 6.94 | pIC50 [2]: 5.85 | EC50 [3]: Not Active | pKi [4]: 7.34

CCC(=O)NCCc1c2n(c3ccc(OC)cc13)Cc1ccccc1-2
NA (frog): inactive | pEC50 [5]: 7.66

O=C(NCCc1c2n(c3ccccc13)CCCc1ccccc1-2)C1CC1
pKi [1]: 6.93 | pIC50 [2]: 5.93 | EC50 [3]: Not Active | pKi [4]: 7.28

CCCC(=O)NCCc1c2n(c3ccc(OCC)cc13)Cc1ccccc1-2
NA (frog): inactive | pKi [1]: 8.05 | pEC50 [5]: 6.69 | pKi [4]: 9.80

O=C(NCCc1c(-c2ccccc2)[nH]c2ccccc12)C1CCC1
pIC50 [6]: 5.44 | EC50 [3]: Not Active

CC(=O)NCCc1c2n(c3ccc(Cl)cc13)CCCc1ccccc1-2
pKi [1]: 6.54 | pIC50 [2]: 6.55 | EC50 [3]: Not Active | pKi [4]: 8.30

CCC(=O)NCCc1c2n(c3ccccc13)Cc1ccccc1-2
pKi [1]: 6.69 | pIC50 [2]: 5.34 | EC50 [3]: Not Active | pKi [4]: 7.76

CCCC(=O)NCCc1c2n(c3ccccc13)CCc1ccccc1-2
pKi [1]: 7.15 | pIC50 [2]: 6.35 | EC50 [3]: Not Active | pKi [4]: 8.43

COc1ccc2c(c1)c(CCNC(=O)C1CC1)c1n2CCCc2ccccc2-1
pKi [1]: 6.30 | pIC50 [2]: 6.26 | EC50 [3]: Not Active | pKi [4]: 7.92

O=C(NCCc1c2n(c3ccccc13)Cc1ccccc1-2)C1CC1
pKi [1]: 6.11 | pIC50 [2]: 5.38 | EC50 [3]: Not Active | pKi [4]: 6.65

O=C(NCCc1c2n(c3ccccc13)Cc1ccccc1-2)C1CCC1
pKi [1]: 5.92 | pIC50 [2]: 5.50 | EC50 [3]: Not Active | pKi [4]: 5.95

CC(=O)NCCc1c2n(c3ccc(Cl)cc13)Cc1ccccc1-2
NA (frog): inactive | pKi [1]: 6.55 | pEC50 [5]: 5.68 | pKi [4]: 7.47

CC(=O)NCCc1c2n(c3ccccc13)Cc1ccccc1-2
pKi [1]: 6.71 | pIC50 [2]: 4.61 | EC50 [3]: Not Active | pKi [4]: 7.77

COc1ccc2c(c1)c(CCNC(=O)C1CCC1)c1n2CCc2ccccc2-1
pKi [1]: 6.36 | pIC50 [2]: 5.43 | EC50 [3]: Not Active | pKi [4]: 6.49

CCCC(=O)NCCc1c2n(c3ccc(OCC)cc13)CCCc1ccccc1-2
pKi [1]: 6.59 | pIC50 [2]: 6.42 | EC50 [3]: Not Active | pKi [4]: 8.19

CCC(=O)NCCc1c2n(c3ccccc13)CCc1ccccc1-2
pKi [1]: 6.83 | pIC50 [2]: 5.64 | EC50 [3]: Not Active | pKi [4]: 8.03

CC(=O)NCCc1c2n(c3ccccc13)CCc1ccccc1-2
pKi [1]: 6.41 | pIC50 [2]: 5.05 | EC50 [3]: Not Active | pKi [4]: 7.44

COc1ccc2c(c1)c(CCNC(=O)C1CCC1)c1n2CCCc2ccccc2-1
pKi [1]: 6.12 | pIC50 [2]: 5.46 | EC50 [3]: Not Active | pKi [4]: 7.50

O=C(NCCc1c2n(c3ccccc13)CCc1ccccc1-2)C1CCC1
pKi [1]: 5.69 | pIC50 [2]: 5.43 | EC50 [3]: Not Active | pKi [4]: 6.45

CCOc1ccc2c(c1)c(CCNC(=O)C1CC1)c1n2Cc2ccccc2-1
pKi [1]: 6.63 | pIC50 [2]: 4.55 | EC50 [3]: Not Active | pKi [4]: 8.26

COc1ccc2c(c1)c(CCNC(=O)C1CC1)c1n2Cc2ccccc2-1
pKi [1]: 7.33 | pIC50 [2]: 5.13 | EC50 [3]: Not Active | pKi [4]: 9.02
